Measurements collected from several papers.
Lines come from different studies, so protocols differ.
Target: D(2) dopamine receptor (DRD2, Homo sapiens, UniProt P14416)

With `c1ccc(C2(N3CCCCC3)CCCCC2)cc1` the inhibition was 18.1% (enzyme activity, inhibitor; 10 µM).
For `COc1ccc(C(=O)NCc2cc(C(C)C)no2)cc1OC1CCN(C)CC1`, the inhibition was 18% (ligand displacement, radioligand; 10 µM).
For `Clc1ccc2c(C3CCN(CCc4c[nH]c5ccccc45)CC3)c[nH]c2c1`, the inhibition was 98% (ligand displacement, radioligand; 10 µM).
The inhibition of `CN(CCN1CCC(OC(=O)Nc2ccccc2-c2ccccc2)CC1)C(=O)c1ccc(CN2CCC(C(N)=O)CC2)cc1` is reported as -8% (ligand displacement, radioligand; 1 µM).
`CCc1ccc(OCC(=O)N2CCN(Cc3ccc4c(c3)OCO4)CC2)c(Br)c1` gave an inhibition of 23.1% (enzyme activity, inhibitor; 10 µM).
`CCN(CC)CCCC[C@H](NC(=O)[C@H](CC(C)C)NC(=O)[C@H](C)NC(=O)[C@H](Cc1ccccc1)NC(=O)c1ccc(C(C)(C)C)cc1)C(=O)N[C@@H](CO)C(=O)OC` has an inhibition of 40% (ligand displacement, radioligand; 10 µM).
The inhibition of `Cc1c(N2CCNCC2)nc2ccc(Br)cc2c1C(=O)NC[C@H](CCC(=O)O)c1ccccc1Cl` is reported as 2.75% (ligand displacement; 10 µM).
For `C[C@H](C(=O)N[C@H]1COc2ccccc2[C@@H]1S(C)(=O)=O)c1ccc(F)cc1`, the inhibition was -3% (cell-free assay; 10 µM).
`N#CC1(c2ccccn2)CCN(Cc2cc(C(=O)O)c(=O)n3ccccc23)CC1` gave an inhibition of -16.8% (cell-free assay; 10 µM).
For `OC(c1ccc(F)cc1)C(F)(F)CCN1CCC(O)(c2ccc(Cl)cc2)CC1` (racemic), the inhibition was > 50% (ligand displacement, radioligand; 10 µM).
`COc1ccc(N=Nc2ccc3[nH]cc(CCN(C)C)c3c2)cc1` has an inhibition of < 50% (ligand displacement, radioligand; 10 µM).
`COc1ccc(S(=O)(=O)N2CCCCC2)cc1C` gave an inhibition of < 30% (ligand displacement, radioligand; 10 µM).
The inhibition of `COCc1c(-c2cc3cc(C)cc(OC)c3s2)c2c(N)ncnn2c1CN1CCNC(=O)C1` is reported as 19% (ligand displacement, radioligand; 10 µM).
With `CC(C)Cn1cnc2c(N)nc3ccccc3c21` the inhibition was 14% (ligand displacement, radioligand; 10 µM).
`c1ccc(C(NCCNC(c2ccccc2)c2ccccc2)c2ccccc2)cc1` has an inhibition of 31% (cell-free assay; 10 µM).
`CNc1nc2cc(OCCCCN3CCC(c4cccc(Cl)c4Cl)CC3)ccc2s1` has an Emax of < 20% (β-arrestin recruitment, agonist; HTLA).
